The structures appear in SMILES notation.

This is an account of results in ChEMBL document CHEMBL1126270, “Synthesis of 3-[(2,3-dihydro-1,1,3-trioxo-1,2-benzisothiazol-2-yl)alkyl] 1,4-dihydropyridine-3,5-dicarboxylate derivatives as calcium channel modulators” (J Med Chem, 1992).

The species named for data set [1] is Oryctolagus cuniculus. Nature of the data set: Blockade of calcium-evoked contractions evaluated in depolarized rabbit aortic strips. It is filed as functional. As to conditions: Aorta. The method in brief:
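Male New Zealand rabbit thoracic aorta, helicoidal strips, 2.5 g preload, Krebs–bicarbonate, 37 °C, 95% O2/5% CO2, pH 7.4. After 1 h equilibration, depolarized with 35 mM K+; 1.5 mM Ca2+ added 10 min later, repeated until reproducible. Compound at increasing concentrations from 20 min before and during Ca2+ addition; responses normalized to initial tension; IC50 by Finney method.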

The species entered for data set [2] is Oryctolagus cuniculus. As to the kind of experiment: Relative potency evaluated (relative potency = IC50 of compound / IC50 of nifedipine) in rabbit. The format is functional.
The species entered for data set [3] is Oryctolagus cuniculus. Nature of the data set: Inhibition of electrically stimulated rabbit left atria contraction. It is filed as functional. The method in brief: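 Rabbit left atria electrically driven (1 Hz, 10 ms, twice threshold voltage), equilibrated 1–1.5 h. Compounds added cumulatively (10^-10–10^-6 M), diluted from DMSO stocks into Krebs–Henseleit, final DMSO <0.1%. Isometric force recorded; IC50 from contractile force relative to initial control values, with 95% confidence limits.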

For data set [4], the target named is T1, Voltage-dependent L-type calcium channel subunit alpha-1C (Oryctolagus cuniculus, UniProt P15381). As to the kind of experiment: Selectivity index was measured as the IC50 needed to depress the heart beat divided by IC50 needed to block [Ca2+] contractions in rabbit aortic strips. The format is functional, tissue-based, Aorta.
T1 sequence (P15381 whole entry): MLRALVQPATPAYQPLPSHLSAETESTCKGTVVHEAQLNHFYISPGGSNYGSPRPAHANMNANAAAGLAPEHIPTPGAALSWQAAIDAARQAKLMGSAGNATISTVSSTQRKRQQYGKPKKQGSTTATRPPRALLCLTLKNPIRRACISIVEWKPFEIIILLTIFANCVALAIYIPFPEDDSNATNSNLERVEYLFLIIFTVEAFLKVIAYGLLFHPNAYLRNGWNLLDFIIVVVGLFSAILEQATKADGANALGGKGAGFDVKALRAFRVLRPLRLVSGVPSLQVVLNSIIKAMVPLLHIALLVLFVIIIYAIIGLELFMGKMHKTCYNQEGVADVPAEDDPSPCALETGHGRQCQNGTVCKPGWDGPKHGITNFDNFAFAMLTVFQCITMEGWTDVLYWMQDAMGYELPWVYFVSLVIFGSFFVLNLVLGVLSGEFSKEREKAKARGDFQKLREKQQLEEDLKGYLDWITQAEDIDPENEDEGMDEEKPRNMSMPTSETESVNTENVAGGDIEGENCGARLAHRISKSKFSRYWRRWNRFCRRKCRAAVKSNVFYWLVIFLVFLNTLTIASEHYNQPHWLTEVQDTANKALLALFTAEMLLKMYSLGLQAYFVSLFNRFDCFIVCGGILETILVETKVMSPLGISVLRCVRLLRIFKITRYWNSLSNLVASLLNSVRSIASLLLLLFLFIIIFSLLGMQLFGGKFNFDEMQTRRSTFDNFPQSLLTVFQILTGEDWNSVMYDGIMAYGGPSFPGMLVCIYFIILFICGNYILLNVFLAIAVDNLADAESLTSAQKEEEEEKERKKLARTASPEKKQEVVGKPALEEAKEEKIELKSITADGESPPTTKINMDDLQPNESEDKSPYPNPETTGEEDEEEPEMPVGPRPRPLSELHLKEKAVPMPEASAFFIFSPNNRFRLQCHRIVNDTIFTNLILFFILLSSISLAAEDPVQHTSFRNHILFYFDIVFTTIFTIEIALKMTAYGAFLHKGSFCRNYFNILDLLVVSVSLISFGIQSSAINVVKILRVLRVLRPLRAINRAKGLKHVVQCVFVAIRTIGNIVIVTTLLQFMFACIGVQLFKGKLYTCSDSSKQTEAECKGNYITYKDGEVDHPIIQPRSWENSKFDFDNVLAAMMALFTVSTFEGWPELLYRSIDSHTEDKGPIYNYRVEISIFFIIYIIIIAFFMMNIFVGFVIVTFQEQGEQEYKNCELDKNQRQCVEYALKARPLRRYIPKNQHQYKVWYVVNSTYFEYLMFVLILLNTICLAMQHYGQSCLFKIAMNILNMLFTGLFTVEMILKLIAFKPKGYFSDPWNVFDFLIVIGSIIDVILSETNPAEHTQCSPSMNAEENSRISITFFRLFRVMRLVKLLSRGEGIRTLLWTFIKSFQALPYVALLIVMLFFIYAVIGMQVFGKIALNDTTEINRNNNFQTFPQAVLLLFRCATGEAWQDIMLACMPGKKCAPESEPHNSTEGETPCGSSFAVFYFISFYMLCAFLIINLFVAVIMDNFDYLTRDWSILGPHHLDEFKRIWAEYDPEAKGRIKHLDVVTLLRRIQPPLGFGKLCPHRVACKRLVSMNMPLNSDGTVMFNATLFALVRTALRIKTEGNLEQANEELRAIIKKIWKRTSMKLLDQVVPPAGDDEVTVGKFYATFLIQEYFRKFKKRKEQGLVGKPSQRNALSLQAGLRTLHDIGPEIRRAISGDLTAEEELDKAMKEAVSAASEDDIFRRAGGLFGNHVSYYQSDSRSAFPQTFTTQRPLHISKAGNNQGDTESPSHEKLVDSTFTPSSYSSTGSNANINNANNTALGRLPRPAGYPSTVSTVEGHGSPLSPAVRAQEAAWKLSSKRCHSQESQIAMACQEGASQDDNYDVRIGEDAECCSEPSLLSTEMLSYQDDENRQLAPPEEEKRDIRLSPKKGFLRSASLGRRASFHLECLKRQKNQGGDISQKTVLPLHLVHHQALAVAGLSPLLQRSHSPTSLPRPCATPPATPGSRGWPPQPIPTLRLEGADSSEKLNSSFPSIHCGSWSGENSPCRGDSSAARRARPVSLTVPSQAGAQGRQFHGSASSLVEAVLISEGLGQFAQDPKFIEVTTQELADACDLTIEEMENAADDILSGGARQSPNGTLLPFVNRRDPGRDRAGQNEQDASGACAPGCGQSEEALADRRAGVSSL
For data set [5], the species on record is Oryctolagus cuniculus. As to the kind of experiment: Recovery of the initial contraction of rabbit aortic strips, blocked at 10e-7 M concentration. As to conditions: Aorta.
The target of data set [6] is T1, Voltage-dependent L-type calcium channel subunit alpha-1C. Nature of the data set: Blockade of calcium-evoked contractions in depolarized aortic strips. The format is functional, tissue-based, Aorta.
The species named for data set [7] is Oryctolagus cuniculus. As to the kind of experiment: Relative potency was evaluated. (relative potency = IC50 of compound / IC50 of nifedipine). It is filed as functional.

For `CCO/C(O)=C1\C(C)=NC(C)=C(C(=O)OCCN2C(=O)c3ccccc3S2(=O)=O)C1c1cccc(Cl)c1Cl` (stereo not given), the IC50 (in general, the concentration that gives 50% inhibition) in data set [1] was 4 nM. Moreover, the Relative potency in data set [2] worked out at 0.7.
The corresponding values for `COCCO/C(O)=C1\C(C)=NC(C)=C(C(=O)OCCCN2C(=O)c3ccccc3S2(=O)=O)C1c1ccccc1Cl` (stereo not given) are 2.9 nM and 1.
Turning to `CC1=NC(C)=C(C(=O)OCCCN2C(=O)c3ccccc3S2(=O)=O)C(c2ccccc2C(F)(F)F)/C1=C(\O)OC(C)C` (stereo not given), in data set [1], the IC50 came to 2.7 nM. Also, in data set [2], the Relative potency is recorded as 1.1.
In the case of `CC1=NC(C)=C(C(=O)OCCN2C(=O)c3ccccc3S2(=O)=O)C(c2ccccc2[N+](=O)[O-])/C1=C(\O)OC(C)(C)C` (stereo not given), the figures for the IC50 in data set [3] and in data set [1] were 28.5 nM and 0.7 nM, respectively. The Relative potency in data set [2] is listed as 4.1. Besides, in data set [4], the Selectivity index is given as 41. Also, in data set [5], the Recovery was determined as 0.2%.
For `CO/C(O)=C1\C(C)=NC(C)=C(C(=O)OCCN2C(=O)c3ccccc3S2(=O)=O)C1c1cccc(Cl)c1Cl` (stereo not given), in data set [1], the IC50 was found to be 17.3 nM. The Relative potency in data set [2] was 0.2.
In the same order, the values of `COCCO/C(O)=C1\C(C)=NC(C)=C(C(=O)OCCN2C(=O)c3ccccc3S2(=O)=O)C1c1cccc(Cl)c1Cl` (stereo not given) are 7 nM and 0.4.
The corresponding values for `CC1=NC(C)=C(C(=O)OCCCN2C(=O)c3ccccc3S2(=O)=O)C(c2cccc([N+](=O)[O-])c2)/C1=C(\O)OCC1CCCO1` (stereo not given) are 10.5 nM and 0.3.
For the molecule `CO/C(O)=C1\C(C)=NC(C)=C(C(=O)OCCN2C(=O)c3ccccc3S2(=O)=O)C1c1cccc([N+](=O)[O-])c1` (stereo not given), the IC50 in data set [1] is 39.8 nM. In data set [2], this molecule returned a Relative potency of 0.1.
Regarding `CC1=NC(C)=C(C(=O)OCN2C(=O)c3ccccc3S2(=O)=O)C(c2ccccc2[N+](=O)[O-])/C1=C(\O)OC(C)C` (stereo not given), the IC50 in data set [6] was 1.4 nM. The molecule also showed a Relative potency in data set [7] of 2.1.
In the same order, the values of `COCCO/C(O)=C1\C(C)=NC(C)=C(C(=O)OCN2C(=O)c3ccccc3S2(=O)=O)C1c1cccc(Cl)c1Cl` (stereo not given) are 2.9 nM and 1.
In the same order, the values of `CC1=NC(C)=C(C(=O)OCN2C(=O)c3ccccc3S2(=O)=O)C(c2ccccc2[N+](=O)[O-])/C1=C(\O)OCC1CCCCO1` (stereo not given) are 25.1 nM and 0.1.
With `COCCO/C(O)=C1\C(C)=NC(C)=C(C(=O)OCCCN2C(=O)c3ccccc3S2(=O)=O)C1c1ccccc1[N+](=O)[O-]` (stereo not given), the IC50 in data set [1] turned out to be 2.7 nM. The molecule also registered a Relative potency in data set [2] of 1.1.
The corresponding values for `CC1=NC(C)=C(C(=O)OCCCN2C(=O)c3ccccc3S2(=O)=O)C(c2ccccc2C(F)(F)F)/C1=C(\O)OCC1CCCO1` (stereo not given) are 3.7 nM and 0.8.
For `CO/C(O)=C1\C(C)=NC(C)=C(C(=O)OCCCN2C(=O)c3ccccc3S2(=O)=O)C1c1ccccc1[N+](=O)[O-]` (stereo not given), the results for the IC50 in data set [3] and in data set [1] were 120 nM and 1.5 nM, respectively. The molecule further displayed a Relative potency in data set [2] of 1.9. In data set [4], the Selectivity index is on record as 80. The Recovery in data set [5] came to 18.8%.
Turning to `CC1=NC(C)=C(C(=O)OCCCN2C(=O)c3ccccc3S2(=O)=O)C(c2ccccc2Cl)/C1=C(\O)OC(C)C` (stereo not given), the values for the IC50 in data set [3] and in data set [1] were 48 nM and 1.3 nM, respectively. Further, in data set [2], the Relative potency is 2.2. Also, the Selectivity index in data set [4] amounted to 37.
For the molecule `CC1=NC(C)=C(C(=O)OCCCN2C(=O)c3ccccc3S2(=O)=O)C(c2cccc(Cl)c2Cl)/C1=C(\O)OC(C)(C)C` (stereo not given), in data set [1], the 50% inhibitory concentration (IC50) amounted to 3.1 nM. The Relative potency in data set [2] is given as 0.2.
As to `COCCO/C(O)=C1\C(C)=NC(C)=C(C(=O)OCCCN2C(=O)c3ccccc3S2(=O)=O)C1c1cccc([N+](=O)[O-])c1` (stereo not given), the IC50 in data set [1] worked out at 6.8 nM. In addition, the Relative potency in data set [2] is listed as 0.4.
For the molecule `CO/C(O)=C1\C(C)=NC(C)=C(C(=O)OCCCN2C(=O)c3ccccc3S2(=O)=O)C1c1cccc([N+](=O)[O-])c1` (stereo not given), the IC50 in data set [1] came out at 2.6 nM. In addition, the Relative potency in data set [2] was 1.1.
The corresponding values for `CC1=NC(C)=C(C(=O)OCCN2C(=O)c3ccccc3S2(=O)=O)C(c2ccccc2C(F)(F)F)/C1=C(\O)OCC1CCCO1` (stereo not given) are 2.5 nM and 1.2.
With `COCCO/C(O)=C1\C(C)=NC(C)=C(C(=O)OCCN2C(=O)c3ccccc3S2(=O)=O)C1c1ccccc1Cl` (stereo not given), the IC50 in data set [1] came out at 22.9 nM. In addition, in data set [2], the Relative potency worked out at 0.1. The same molecule returned a Recovery in data set [5] of 0.5%.
For the molecule `CC1=NC(C)=C(C(=O)OCCN2C(=O)c3ccccc3S2(=O)=O)C(c2cccc(Cl)c2Cl)/C1=C(\O)OCC1CCCO1` (stereo not given), the IC50 in data set [1] was 2.1 nM. The molecule further returned a Relative potency in data set [2] of 1.4.
As for `COCCO/C(O)=C1\C(C)=NC(C)=C(C(=O)OCCCN2C(=O)c3ccccc3S2(=O)=O)C1c1ccccc1C(F)(F)F` (stereo not given), the IC50 was determined as 21.8 nM in data set [3] and 1.4 nM in data set [1]. Moreover, in data set [2], the Relative potency is given as 2.1. Moreover, in data set [4], the Selectivity index was found to be 16. The same molecule gave a Recovery in data set [5] of 18.3%.
Regarding `CCO/C(O)=C1\C(C)=NC(C)=C(C(=O)OCCN2C(=O)c3ccccc3S2(=O)=O)C1c1ccccc1Cl` (stereo not given), the IC50 in data set [1] stood at 10 nM. This molecule returned a Relative potency in data set [2] of 0.3.
Take `CCO/C(O)=C1\C(C)=NC(C)=C(C(=O)OCCCN2C(=O)c3ccccc3S2(=O)=O)C1c1ccccc1[N+](=O)[O-]` (stereo not given): in data set [1], the IC50 is 2.6 nM. In data set [2], this molecule displayed a Relative potency of 1.1.
The corresponding values for `CC1=NC(C)=C(C(=O)OCCCN2C(=O)c3ccccc3S2(=O)=O)C(c2ccccc2Cl)/C1=C(\O)OCC1CCCO1` (stereo not given) are 7.1 nM and 0.4.
The corresponding values for `CC1=NC(C)=C(C(=O)OCCN2C(=O)c3ccccc3S2(=O)=O)C(c2ccccc2Cl)/C1=C(\O)OCC1CCCO1` (stereo not given) are 3.5 nM and 0.8.
The corresponding values for `COCCO/C(O)=C1\C(C)=NC(C)=C(C(=O)OCCN2C(=O)c3ccccc3S2(=O)=O)C1c1cccc([N+](=O)[O-])c1` (stereo not given) are 28.8 nM and 0.1.
`CC1=NC(C)=C(C(=O)OCCCN2C(=O)c3ccccc3S2(=O)=O)C(c2ccccc2[N+](=O)[O-])/C1=C(\O)OCC1CCCO1` (stereo not given): in data set [1], the IC50 amounted to 6.8 nM. The Relative potency in data set [2] was 0.4.
On to `CO/C(O)=C1\C(C)=NC(C)=C(C(=O)OCCCN2C(=O)c3ccccc3S2(=O)=O)C1c1ccccc1Cl` (stereo not given), for which the IC50 came to 140 nM in data set [3] and 1.8 nM in data set [1]. The molecule further had a Relative potency in data set [2] of 1.6. The Selectivity index in data set [4] is given as 77. For the same molecule, in data set [5], the Recovery stood at 6.05%.
For the molecule `CC1=NC(C)=C(C(=O)OCCN2C(=O)c3ccccc3S2(=O)=O)C(c2ccccc2Cl)/C1=C(\O)OC(C)C` (stereo not given), the IC50 in data set [1] amounted to 3.1 nM. Besides, in data set [2], the Relative potency worked out at 0.9.
`CC1=NC(C)=C(C(=O)OCCCN2C(=O)c3ccccc3S2(=O)=O)C(c2cccc([N+](=O)[O-])c2)/C1=C(\O)OC(C)C` (stereo not given): the IC50 in data set [3] was found to be 210 nM; in data set [1], 1 nM. The molecule further showed a Relative potency in data set [2] of 2.9. Also, the Selectivity index in data set [4] came to 205. The molecule further yielded a Recovery in data set [5] of 1.6%.
As for `CC1=NC(C)=C(C(=O)OCCN2C(=O)c3ccccc3S2(=O)=O)C(c2ccccc2Cl)/C1=C(\O)OC(C)(C)C` (stereo not given), the IC50 in data set [1] is 4.5 nM. In addition, the Relative potency in data set [2] was determined as 0.6.
For the molecule `CCO/C(O)=C1\C(C)=NC(C)=C(C(=O)OCCCN2C(=O)c3ccccc3S2(=O)=O)C1c1cccc([N+](=O)[O-])c1` (stereo not given), in data set [1], the IC50 amounted to 1.9 nM. Also, the Relative potency in data set [2] came out at 1.5.
As to `CC1=NC(C)=C(C(=O)OCCCN2C(=O)c3ccccc3S2(=O)=O)C(c2ccccc2Cl)/C1=C(\O)OCC1CCCCO1` (stereo not given), the IC50 in data set [1] was found to be 7 nM. Also, in data set [2], the Relative potency was determined as 0.4.
Regarding `CCO/C(O)=C1\C(C)=NC(C)=C(C(=O)OCCCN2C(=O)c3ccccc3S2(=O)=O)C1c1ccccc1C(F)(F)F` (stereo not given), the IC50 stood at 124 nM in data set [3] and 0.8 nM in data set [1]. In data set [2], the Relative potency is reported as 3.6. The Selectivity index in data set [4] was 163. This molecule returned a Recovery in data set [5] of 1.2%.
For `COCCO/C(O)=C1\C(C)=NC(C)=C(C(=O)OCCN2C(=O)c3ccccc3S2(=O)=O)C1c1ccccc1C(F)(F)F` (stereo not given), the IC50 in data set [1] turned out to be 1.4 nM. In addition, the Relative potency in data set [2] turned out to be 2.1.
The corresponding values for `CCO/C(O)=C1\C(C)=NC(C)=C(C(=O)OCCCN2C(=O)c3ccccc3S2(=O)=O)C1c1ccccc1Cl` (stereo not given) are 3.9 nM and 0.7.
The corresponding values for `CCO/C(O)=C1\C(C)=NC(C)=C(C(=O)OCCN2C(=O)c3ccccc3S2(=O)=O)C1c1cccc([N+](=O)[O-])c1` (stereo not given) are 2.6 nM and 1.1.
For `CC1=NC(C)=C(C(=O)OCCCN2C(=O)c3ccccc3S2(=O)=O)C(c2ccccc2[N+](=O)[O-])/C1=C(\O)OCC1CCCCO1` (stereo not given), the IC50 in data set [1] is 11.5 nM. The Relative potency in data set [2] was 0.3.
The corresponding values for `CC1=NC(C)=C(C(=O)OCCN2C(=O)c3ccccc3S2(=O)=O)C(c2ccccc2C(F)(F)F)/C1=C(\O)OCC1CCCCO1` (stereo not given) are 25.5 nM and 0.1.
In the same order, the values of `CC1=NC(C)=C(C(=O)OCCCN2C(=O)c3ccccc3S2(=O)=O)C(c2cccc(Cl)c2Cl)/C1=C(\O)OCC1CCCCO1` (stereo not given) are 4 nM and 0.7.
Consider `CC1=NC(C)=C(C(=O)OCCN2C(=O)c3ccccc3S2(=O)=O)C(c2cccc(Cl)c2Cl)/C1=C(\O)OCC1CCCCO1` (stereo not given), for which the IC50 in data set [1] was found to be 11.1 nM. For the same molecule, the Relative potency in data set [2] stood at 0.3.
